Bioassay records from PubChem BioAssay.
A selection: hits, their analogues and other compounds. The true share with any hit is near 2.6%.
SENP8 block-1: inhibitors of human SENP8 protease. Q96LD8. purified SENP8, Z-RLRGG-aminoluciferin cleavage, luminescence. inhibition, % at 10 µM. 1.2% of 330,000 active. AID 2540; in the data active = inhibition above about 50%
Target sequence (Q96LD8 whole entry, looked up): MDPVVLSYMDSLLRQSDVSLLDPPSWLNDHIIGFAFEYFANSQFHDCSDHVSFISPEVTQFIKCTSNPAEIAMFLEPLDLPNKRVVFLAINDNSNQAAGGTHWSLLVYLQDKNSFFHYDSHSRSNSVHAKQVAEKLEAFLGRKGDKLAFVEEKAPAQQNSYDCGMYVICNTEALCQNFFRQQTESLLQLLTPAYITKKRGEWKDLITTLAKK
SENP8 block-2: inhibitors of human SENP8 protease | Q96LD8 | recombinant SENP8, Nedd8 substrate fluorescence | inhibition, % at 20 µM | 0.64% of 360,000 active; in the data active = inhibition mostly above about 40%, no sharp cut-off; inactive = mostly below about 27%
SENP7 block: SENP7 protease inhibition. Q9BQF6. recombinant SENP7, Z-RLRGG-aminoluciferin luminescence, 40 min. inhibition, % at 5 µM. 1.5% of 330,000 active;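 active = inhibition above about 50% at the single test dose, limit read from the data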;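 also: plate controls were DMSO with enzyme for no effect and no enzyme buffer wells for full effect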
SENP6 inh: SENP6 protease inhibition. inhibition, % at 10 µM. Recombinant SENP6 catalytic domain, aminoluciferin luminescence. 1.8% of 330,000 active;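 active = inhibition above about 50% at the single tested dose, limit read from the data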;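 also: plate controls were DMSO wells with enzyme for no effect and DMSO wells lacking enzyme for full effect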
SENP1 inh: inhibitors of human SENP1 SUMO protease catalytic domain; Q9P0U3; recombinant SENP1 catalytic domain, CyPet-SUMO1-YPet FRET cleavage; inhibition, % at 10 µM; 0.21% of 360,000 active; AID 624204;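 active = inhibition at least 30% at 10 µM, raw YFP signal under a set limit, fluorescence ratio 0.5 to 1.5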;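 also: 0% = enzyme with DMSO and 100% = no enzyme wells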
Target sequence (Q9P0U3 419-644 limits assumed): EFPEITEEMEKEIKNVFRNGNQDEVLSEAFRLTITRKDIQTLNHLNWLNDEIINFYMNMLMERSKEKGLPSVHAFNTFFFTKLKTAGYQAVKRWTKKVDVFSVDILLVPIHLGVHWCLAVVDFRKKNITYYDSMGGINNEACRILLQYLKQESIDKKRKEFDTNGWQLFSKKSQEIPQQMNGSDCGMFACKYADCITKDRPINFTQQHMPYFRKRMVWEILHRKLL
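Material: hSENP1 catalytic domain, recombinant; medium: Tris pH 8 with BME, BSA, NP40 and catalase; compound: single concentration of 10 µM compound, 0.5% DMSO final; technique: FRET read of cyan and yellow fluorescence; timing: 50 min enzyme reaction, room temperature, light-protected; reagent: SFCypet-SUMO1-SFYpet substrate at 25 nM; control set: no-enzyme low, enzyme-DMSO high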
Platelet DG rel: platelet dense granule release activity | inhibition, %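 (compounds screened at 7.5 µM in platelet-rich plasma)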 | human platelet-rich plasma, SFLLRN dense granule ATP release, luminescence | 0.22% of 300,000 active | AID 1663;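 active = mean replicate score, as percent of positive control, at or above 50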
* hit, by the source's call.

What do the screens show for `COc1ccc(S(N)(=O)=O)cc1C(=O)OCC(=O)Nc1sccc1C#N`?
SENP8 block-1: -19.7; SENP8 block-2: -5.2; SENP7 block: -4.7; SENP6 inh: -11.0; SENP1 inh: 0.5

How did CC1=NN(c2ccc(N)cc2)C(=O)C1 do in these assays?
SENP8 block-1: 4.7; SENP8 block-2: 67.5*; SENP7 block: 17.9; SENP6 inh: 27.7; SENP1 inh: -1.9; Platelet DG rel: 13.0

How did N#C/C(=C(/O)c1ccc2c(c1)OCO2)c1nc2cc(C(F)(F)F)ccc2s1 do in these assays?
SENP8 block-1: 53.5*; SENP8 block-2: -50.8; SENP7 block: 5.4; SENP6 inh: 47.7; SENP1 inh: 10.4; Platelet DG rel: 1.9

Results for CN(C)c1ccc(NC(=O)Nc2ccc3snnc3c2)cc1 ?
SENP8 block-1: 23.0; SENP8 block-2: 28.4; SENP7 block: 61.9*; SENP6 inh: 70.0*; SENP1 inh: 4.2; Platelet DG rel: -43.3

How did CC1(C(=O)Nc2cnc3ccccc3c2)CCN1C(=O)CC(c1ccccc1)c1ccccc1 (stereo not drawn) do in these assays?
SENP8 block-2: 10.1; SENP1 inh: 3.0

How did CC1=NN(c2ccccc2)C(=O)/C1=C\c1cn(CCC#N)nc1-c1ccc(Cl)cc1 do in these assays?
SENP8 block-1: -3.0; SENP8 block-2: 21.5; SENP7 block: 8.7; SENP6 inh: 45.7; SENP1 inh: 2.7; Platelet DG rel: -3.3

How did Nc1n[nH]c(N)c1N=Nc1cccc(C(F)(F)F)c1 do in these assays?
SENP8 block-1: -17.6; SENP8 block-2: 44.1*; SENP7 block: -0.9; SENP6 inh: 0.8; SENP1 inh: 3.2; Platelet DG rel: -9.6

Results for COc1cccc(-c2noc(-c3ccc(Br)o3)n2)c1 ?
SENP8 block-1: 56.8*; SENP8 block-2: 12.7; SENP7 block: 72.6*; SENP6 inh: 1.7; SENP1 inh: 1.7

How did Clc1ccccc1OCc1nc(-c2ccccn2)no1 do in these assays?
SENP8 block-1: 68.6*; SENP8 block-2: 25.9; SENP7 block: 84.2*; SENP6 inh: 86.0*; SENP1 inh: 0.6; Platelet DG rel: 5.7

What do the screens show for `COc1ccc2noc3c2c1C(=O)c1ccccc1-3`?
SENP8 block-1: 80.1*; SENP8 block-2: 104.8*; SENP7 block: 57.0*; SENP6 inh: 86.9*; SENP1 inh: -37.5; Platelet DG rel: -0.5

Results for O=[N+]([O-])c1ccccc1N=Nc1ccc(O)cc1O ?
SENP8 block-2: 64.8*; SENP1 inh: 6.9

Results for Cc1cc(C(=O)NN)c2cc(Br)ccc2n1 ?
SENP8 block-1: -0.7; SENP8 block-2: 12.0; SENP7 block: 0.1; SENP6 inh: -12.9; SENP1 inh: 1.1; Platelet DG rel: -4.0

What do the screens show for `Cn1c(=O)n(C)c2cc(S(=O)(=O)NCc3ccco3)ccc21`?
SENP8 block-1: -6.8; SENP8 block-2: 4.7; SENP7 block: -8.7; SENP6 inh: -10.6; SENP1 inh: -0.3; Platelet DG rel: 10.9

Results for O=[N+]([O-])c1ccc(CCNc2cccc3ccccc23)c([N+](=O)[O-])c1 ?
SENP8 block-1: 35.7; SENP8 block-2: -24.7; SENP7 block: 12.2; SENP6 inh: 54.8*; SENP1 inh: 0.2; Platelet DG rel: -8.9

What do the screens show for `Cc1ccccc1/C=C/c1nc2ccccc2c(=O)[nH]1`?
SENP8 block-1: 68.7*; SENP8 block-2: -70.6; SENP7 block: 85.9*; SENP6 inh: 11.8; SENP1 inh: 2.7; Platelet DG rel: 9.2

What do the screens show for `OCC1OC(Oc2c[nH]c3ccccc23)C(O)C(O)C1O` (stereo not drawn)?
SENP8 block-1: -3.0; SENP8 block-2: -219.7; SENP7 block: 13.3; SENP6 inh: -0.7; SENP1 inh: -1.8; Platelet DG rel: -2.0

What do the screens show for `Cc1ccc(/C=C2\SC(=S)N(CCCC(=O)Nc3cccc(C(=O)O)c3)C2=O)cc1`?
SENP8 block-1: 87.0*; SENP8 block-2: 33.8; SENP7 block: 60.6*; SENP6 inh: 91.4*; SENP1 inh: 2.8; Platelet DG rel: -7.6
